Reference: ChEMBL document CHEMBL5154665, “Design, synthesis, biochemical evaluation, radiolabeling and in vivo imaging with high affinity class-IIa histone deacetylase inhibitor for molecular imaging and targeted therapy” (Eur J Med Chem, 2022)

Experiments:
[1] = molecular target: Histone deacetylase 4 (Homo sapiens, UniProt P56524); experiment: Inhibition of recombinant human HDAC4 using fluorogenic substrate by fluorescence microplate reader assay
How it was run: (§1)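 Recombinant human HDAC isoforms were tested at 9 inhibitor dilutions in commercial fluorogenic enzyme kits, per the manufacturer's protocol. For class IIa enzymes, deacetylation of a TFA-lysine substrate lets trypsin release a fluorophore, read on a microplate reader. IC50 came from a nonlinear fit of % HDAC activity inhibition against compound concentration.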

[2] = molecular target: T1, Histone deacetylase 8 (Homo sapiens, UniProt Q9BY41); experiment: Inhibition of recombinant human HDAC8 using fluorogenic substrate by fluorescence microplate reader assay; how it was run: as §1
T1 sequence (Q9BY41 whole entry): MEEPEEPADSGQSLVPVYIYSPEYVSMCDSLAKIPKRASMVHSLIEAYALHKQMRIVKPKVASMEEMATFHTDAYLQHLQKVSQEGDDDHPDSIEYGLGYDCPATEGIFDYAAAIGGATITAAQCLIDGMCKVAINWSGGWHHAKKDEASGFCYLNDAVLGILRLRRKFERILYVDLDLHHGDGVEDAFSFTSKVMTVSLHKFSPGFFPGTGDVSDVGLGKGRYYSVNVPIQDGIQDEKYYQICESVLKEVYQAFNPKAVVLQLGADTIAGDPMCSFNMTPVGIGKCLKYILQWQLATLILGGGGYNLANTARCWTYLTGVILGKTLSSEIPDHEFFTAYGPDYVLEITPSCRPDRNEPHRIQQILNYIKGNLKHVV

[3] = molecular target: T2, Histone deacetylase 11 (Homo sapiens, UniProt Q96DB2); experiment: Inhibition of recombinant human HDAC11 using fluorogenic substrate by fluorescence microplate reader assay; how it was run: as §1
T2 sequence (Q96DB2 whole entry): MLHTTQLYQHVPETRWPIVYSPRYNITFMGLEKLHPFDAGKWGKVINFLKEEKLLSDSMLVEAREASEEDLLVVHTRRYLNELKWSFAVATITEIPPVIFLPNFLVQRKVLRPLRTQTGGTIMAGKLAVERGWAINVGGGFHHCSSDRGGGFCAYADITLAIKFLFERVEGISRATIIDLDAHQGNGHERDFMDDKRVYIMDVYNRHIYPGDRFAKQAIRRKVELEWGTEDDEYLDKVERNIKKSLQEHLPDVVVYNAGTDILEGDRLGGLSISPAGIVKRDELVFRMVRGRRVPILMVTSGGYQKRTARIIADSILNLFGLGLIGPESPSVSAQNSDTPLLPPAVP

[4] = molecular target: Histone deacetylase 2 (Homo sapiens, UniProt Q92769); experiment: Inhibition of recombinant human HDAC2 using fluorogenic substrate by fluorescence microplate reader assay; how it was run: as §1
[5] = Inhibition of HDAC class 2a in human THP-1 cells using TFA-lysine as fluorogenic substrate by fluorescence microplate reader assay; type: cell-based
[6] = Inhibition of HDAC class 2a in human PANC-1 cells using TFA-lysine as fluorogenic substrate by fluorescence microplate reader assay; type: cell-based
[7] = molecular target: T3, Class 1 histone deacetylase (Homo sapiens, UniProt Q13547+O15379+Q92769+Q9BY41); experiment: Inhibition of HDAC class 1 in human THP-1 cells using TFA-lysine as fluorogenic substrate by fluorescence microplate reader assay; type: cell-based
[8] = Inhibition of HDAC class 2b in human THP-1 cells using TFA-lysine as fluorogenic substrate by fluorescence microplate reader assay; type: cell-based
[9] = Inhibition of HDAC class 2a in human L3.6pl cells using TFA-lysine as fluorogenic substrate by fluorescence microplate reader assay; type: cell-based
[10] = molecular target: T3, Class 1 histone deacetylase; experiment: Inhibition of HDAC class 1 in human HT-29 cells using […] as fluorogenic substrate by fluorescence microplate reader assay; type: cell-based
How it was run: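 HT-29 cells were plated at 200,000 cells/well in RPMI without phenol red with 0.1% FBS, with 100 µM Boc-Lys-TFA for class IIa or 200 µM Boc-Lys-Ac for class I/IIb. Compounds ran as an 11-point curve (5% final DMSO), with 5 µM trichostatin A as the positive control. Incubation was 3 h at 37 °C, then trypsin developer with Tween 80 for 1 h to lyse cells and release fluorophore.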

Sequence of Histone deacetylase 4 (P56524 whole entry, canonical isoform): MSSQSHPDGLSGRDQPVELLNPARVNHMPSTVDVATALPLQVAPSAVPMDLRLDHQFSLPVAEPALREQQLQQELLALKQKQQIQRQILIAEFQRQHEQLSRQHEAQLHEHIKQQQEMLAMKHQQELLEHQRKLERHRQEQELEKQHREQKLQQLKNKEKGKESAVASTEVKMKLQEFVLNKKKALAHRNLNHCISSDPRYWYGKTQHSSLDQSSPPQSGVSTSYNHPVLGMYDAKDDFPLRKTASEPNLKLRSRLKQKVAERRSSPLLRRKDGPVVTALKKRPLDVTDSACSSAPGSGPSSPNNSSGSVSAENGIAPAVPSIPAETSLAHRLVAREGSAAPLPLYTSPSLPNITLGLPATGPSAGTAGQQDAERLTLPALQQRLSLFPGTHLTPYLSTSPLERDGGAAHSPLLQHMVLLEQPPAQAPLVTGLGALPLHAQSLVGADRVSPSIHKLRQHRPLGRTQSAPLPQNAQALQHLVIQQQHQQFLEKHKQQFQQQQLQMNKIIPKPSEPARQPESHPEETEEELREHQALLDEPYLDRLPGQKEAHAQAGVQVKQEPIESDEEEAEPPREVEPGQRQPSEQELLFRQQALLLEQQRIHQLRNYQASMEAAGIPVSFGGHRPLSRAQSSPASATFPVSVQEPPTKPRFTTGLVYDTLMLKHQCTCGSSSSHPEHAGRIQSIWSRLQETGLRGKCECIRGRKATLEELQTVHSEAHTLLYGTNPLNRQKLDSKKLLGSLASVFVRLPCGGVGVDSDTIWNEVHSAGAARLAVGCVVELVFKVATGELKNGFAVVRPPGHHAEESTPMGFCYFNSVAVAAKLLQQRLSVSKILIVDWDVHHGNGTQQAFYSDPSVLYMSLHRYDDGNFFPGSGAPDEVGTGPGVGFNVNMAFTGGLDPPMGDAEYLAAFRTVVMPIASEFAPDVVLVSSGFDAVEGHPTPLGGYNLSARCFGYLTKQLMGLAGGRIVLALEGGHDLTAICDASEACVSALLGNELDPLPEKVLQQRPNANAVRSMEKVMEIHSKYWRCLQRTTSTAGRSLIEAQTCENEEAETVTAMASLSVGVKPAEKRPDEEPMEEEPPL
Sequence of Histone deacetylase 2 (Q92769 whole entry): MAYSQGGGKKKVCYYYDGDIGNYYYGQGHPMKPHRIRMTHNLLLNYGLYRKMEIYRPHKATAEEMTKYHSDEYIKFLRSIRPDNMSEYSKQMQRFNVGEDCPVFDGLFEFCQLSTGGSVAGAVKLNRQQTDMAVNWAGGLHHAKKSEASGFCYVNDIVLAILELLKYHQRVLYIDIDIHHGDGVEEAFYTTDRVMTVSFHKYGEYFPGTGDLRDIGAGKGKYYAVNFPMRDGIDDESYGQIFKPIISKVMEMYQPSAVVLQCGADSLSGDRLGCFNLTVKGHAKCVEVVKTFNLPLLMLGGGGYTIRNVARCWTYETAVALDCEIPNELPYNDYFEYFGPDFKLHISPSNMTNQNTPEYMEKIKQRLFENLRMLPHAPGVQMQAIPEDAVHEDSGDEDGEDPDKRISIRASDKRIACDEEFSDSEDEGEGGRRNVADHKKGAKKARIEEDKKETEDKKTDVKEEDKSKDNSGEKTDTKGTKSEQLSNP

- IC50 [1]: 128 nM
- IC50 [2]: > 5000 nM
- IC50 [3]: > 5000 nM
- IC50 [4]: > 5000 nM
- IC50 [5]: 887 nM
- IC50 [6]: 888 nM
- IC50 [7]: > 5000 nM
- IC50 [8]: > 5000 nM
- IC50 [9]: 893 nM
- IC50 [10]: > 5000 nM
SMILES: CC(C)(CNC(=O)c1cccc(-c2noc(C(F)(F)F)n2)c1)c1coc(-c2ccccc2)n1
